# Laboratory results: the array DNA melting data of Ke et al. (doi:10.1101/2024.01.08.574731)
# How the values were obtained:
# [1] = melting temperature; fluorescence melt of hairpins on a sequencing array, two-state fit, raised by 9.35 °C to match UV melts; conditions: sodium 0.088 M
# Summary of the method: (§1)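 On a sequenced MiSeq flow cell, library hairpins with annealed Cy3 and quencher oligos were imaged for Cy3 fluorescence in 2.5 °C steps up to 60 °C, in 50 mM Na-HEPES pH 8.0, 25 mM NaCl. Normalisation used pre-quench Cy3 and control constructs. Bootstrapped two-state fits gave melting temperature and folding enthalpy, combined by inverse variance across four replicates and with fitted temperatures raised by 9.35 °C to match UV melts.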
# [2] = folding enthalpy; higher = less favourable; fluorescence melt of hairpins on a sequencing array, two-state fit; conditions: sodium 0.088 M
# Summary of the method: as §1
Sequence,Tm [1] [°C],folding enthalpy [2] [kcal/mol]
GATCAATCCATTGATC ((((((....)))))),49.7,-42.6
GTAACTGGAAACAGTTGC (.(((((....))))).),47.4,-26.6
GGGCCAGGAAACCAGCCC ((((..(....)..)))),43.9,-26.8
GACTAGCGAAAGCTGTC (((.(((....)))))),50.3,-19.6
GTTGGAGAAATCCAAC ((((((....)))))),52,-32
GGTAGCGAAAGCTATACC ((((((....)))..))),44,-15.5
GTCCAGCGAAAGCTGAC (((.(((....)))))),46.4,-11.4
GGTCCAGGAAACCAGACC ((((..(....)..)))),34.5,-23.1
GCGGAACACCGC ((((....)))),54.6,-23.2
GATCAGCAACCTGATC ((((((....)))))),46.2,-33
GCGTATTCGAAAGAACGC (((..(((....)))))),42.2,-24.4
GCGGGAAGCCGC ((((....)))),61.6,-18.4
GATCGCCGTAGCGATC ((((((....)))))),69.2,-45
GAAGGACGAAAGTCGTTC (((.(((....))).))),51.9,-37.1
GCAGCAGGAAACTGCTAC (.(((((....))))).),44.7,-13.4
CACTGGAAACAGTG (((((....))))),50.7,-26.7
GCGACCCCTCGC ((((....)))),50.1,-23.4
GATAACGCGAAAGCGATC (((..(((....)))))),24.1,-10.2
GACTTCCGAAAGGATGTC (((.(((....))).))),52.8,-40.7

Sequence,Tm [1] [°C],folding enthalpy [2] [kcal/mol]
AGGGAGAAATCCCT (((((....))))),42,-18.6
GGCCACGGAAACGCGGCC ((((.((....)).)))),66.5,-40.4
GGATTACGAAAGTAGTCC (((.(((....))).))),50.9,-37.5
GGTCTCGAAAGAGTTACC ((((((....)))..))),32.3,-17.3
GCCGGGCGAAAGCCCCGC ((.((((....)))).)),54.4,-16.2
GAGTACGGAAACGTACCC (.(((((....))))).),42.2,-15.5
GGCTGGGGAAACCCAGTC (.(((((....))))).),55.8,-41.6
GCCAGGCGAAAGCCCCGC ((..(((....)))..)),28.1,-11.6
CGCACGGAAACGTCAGCG ((((((....)))..))),42.7,-26.4
GGTCTTACGAAAGTAACC (((..(((....)))))),25.7,-10.7
GCCTCGGGAAACTGGGGC (((.(.(....).).))),47.4,-37.5
GAGGGCGAAAGCCCCCTC ((((((....)))..))),42.7,-7.33
GCTCGGCGAAAGCGCAGC (((..((....))..))),51.1,-9.7
GGGAGTGGAAACGTTCCC ((((..(....)..)))),36.2,-16.5
GCGTCCGAAAGGAGGCGC ((((((....)))..))),67.5,-36.3
GCAGCGCGAAAGCTATGC (((..((....))..))),45.2,-16.8
GAGACGCGAAAGCGCTC (((.(((....)))))),50,-14.3
GACGCCCGAAAGGGAGTC (((.(((....))).))),66.7,-32.8
GATCGGTTACCCGATC ((((((....)))))),57.3,-41.4
